Source: ChEMBL document CHEMBL4513216, “Probing the Open Global Health Chemical Diversity Library for Multistage-Active Starting Points for Next-Generation Antimalarials” (ACS Infect Dis, 2020)

Assay: Toxicity liver stage against HepG2, at 10uM
Format: cell-based
Design: test concentration 10 uM, cell line HepG2-A16-CD81EGFP
Conditions: human, HepG2-A16-CD81EGFP cells; read-out: INHIBITION
How it was run: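 Uninfected HepG2-A16-CD81EGFP cells, 3 × 10^3 per well, 1536-well, plated on prespotted compound at 10 μM final, parasite-free screening media added to match infected plates; puromycin 10 μM positive, DMSO 0.5% negative; run in parallel with 48 h PbLuc assay at 37 °C, 5% CO2; viability by CellTiter-Glo luminescence, normalized to controls.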

| SMILES | cytotoxicity at 10 µM [%] |
| --- | --- |
| O=C(NCCC1=CCCCC1)c1[nH]nc2c1CCCC2 | -80.4 |
| CCCN1CCc2nc(SCc3ccc(F)cc3)[nH]c(=O)c2C1 | -3.37 |
| CC(C)N1C[C@@H](CO)[C@H](c2ccccc2)S1(=O)=O | -1.94 |
| O=C1NCCN1C(CNS(=O)(=O)C1CC1)Cc1cccc(F)c1 (centres undefined) | -3.09 |
| Cn1cccc1C(=O)N1CCC2(CC1)CCN2S(C)(=O)=O | 8.73 |
| CN(C)S(=O)(=O)NCC1OCCc2cn(CC3CCOCC3)nc21 (centres undefined) | 7.4 |
| COCCN1CCC2(CCCN(C(=O)c3ccoc3C)C2)C1=O (centres undefined) | 0.369 |
| O=C1CC(c2ccccc2C(F)(F)F)c2sc(N3CCOCC3)nc2N1 (centres undefined) | 9.18 |
| Cc1nn(CC(=O)Nc2ccon2)cc1Br | 4.95 |
| CCn1cc(Cl)c(C(=O)NCCCO)n1 | 6.42 |
| COCC(=O)Nc1nn(Cc2ccc(F)cc2)cc1Cl | 7.19 |
| Cc1cc(C(=O)N2CCCC(c3nc(C)no3)C2)on1 (centres undefined) | 6.93 |
| COCC(=O)NCCCn1ncc2c(C)cccc21 | 7.55 |
| Fc1ccccc1-c1cccc(C2CCCN(C3CCOCC3)C2)n1 (centres undefined) | 0.22 |
| CNC(=O)CCc1cc(C)nc(C2CCN(c3ccccc3)CC2)c1 | 3.56 |
| CSc1nnc(C2CCN(C(=O)N3CCCC3)CC2)n1C(C)C | 8.54 |
| CO[C@H]1CN(Cc2nc3ccccc3n2C)CC[C@@]12CCCO2 | 2.5 |
| CN(C)c1nccc(C2CN(S(C)(=O)=O)C2)n1 | 6.95 |
| CCn1c(C)nc2cc(NC(=O)C3CN(C(C)=O)C3)ccc21 | 3.46 |
| O=C(CO)N1CCC(c2ccnc(Nc3cc(C(F)(F)F)ccn3)n2)C1 (centres undefined) | 18 |
| Cn1cccc1C(=O)N1CCC(O)(CN2CCc3ccccc3C2)C1 (centres undefined) | 3.77 |
| CCC(NC(=O)c1ccco1)c1nc(C(F)(F)F)cs1 (centres undefined) | -0.183 |
| CS(=O)(=O)CCC(=O)N1CCC(c2ccc(F)c(F)c2)CC1 | 7.09 |

| SMILES | cytotoxicity at 10 µM [%] |
| --- | --- |
| COCC(O)CNC(=O)Nc1ccc(Cl)cc1-n1cccc1 (centres undefined) | -6.93 |
| COc1cc(NCCNC(=O)c2cc[nH]c2C)cc(OC)c1 | -4.33 |
| CCc1noc(CN2CCN(C(=O)OC(C)(C)C)C(C)C2)n1 (centres undefined) | 2.53 |
| CC(C)CC1COCCN1C(=O)Cc1cccs1 (centres undefined) | 5.84 |
| Cc1ccc(NC(=O)N(C)C)c(C(=O)OCC(=O)NC2CCCC2)c1 | -8.03 |
| Cc1nc2n(n1)CC(NCCc1cccs1)CC2 (centres undefined) | -9.77 |
| O=C(CS(=O)(=O)Cc1nnnn1C1CC1)NCC1CC1 | 16.6 |
| O=S(=O)(Cc1ccccc1F)N1CCCC1c1nnc2n1CCCCC2 (centres undefined) | 7.17 |
| CC(NC(=O)COc1ccccc1C(=O)O)c1ccc(F)cc1 (centres undefined) | -1.11 |
| O=c1[nH]ncc(NCCOc2ccc3c(c2)OCO3)c1Cl | 3.1 |
| COc1ccsc1C(=O)N1CCCC1c1c(C)nn(C)c1OC (centres undefined) | -0.561 |
| Cc1ccc(C(=O)Nc2cccc3c2C(=O)NC3)c(C)n1 | 0.102 |
| Cc1nc(CNCC(C)c2nc3ccccc3o2)cs1 (centres undefined) | 14.5 |
| CC(C)(C)c1cc(NC(=O)CN2CCCCC2Cn2cncn2)on1 (centres undefined) | 0.0788 |
| CC1(C)CCC(C(=O)N2CCCO2)c2ccccc21 (centres undefined) | -0.636 |
| CSCc1cccc(NC(=O)N2CCC(N3CC=CC3)C2)c1 (centres undefined) | -1.83 |
| Cc1oc(CN(C)C(=O)c2ccc(C(F)(F)F)cc2)cc1C(=O)O | 9.08 |
| CCC(Nc1nnnn1-c1ccccc1)C(=O)Nc1nc(C)cs1 (centres undefined) | -23 |
| CCC(Nc1nnnn1-c1ccccc1)C(=O)NCc1ccsc1 (centres undefined) | -3.56 |
| CNC(=O)c1ccccc1NCc1ncnn1C | -0.393 |
| O=S(=O)(CCC1CCCO1)NCc1ncc(-c2ccccc2)o1 (centres undefined) | 3.7 |
| CCS(=O)(=O)c1ccc2c(c1)N1CCS(=O)(=O)N=C1O2 | 10.3 |
| O=S(=O)(Nc1ccccn1)c1cc(Cl)cc2c1OCC2 | 0.38 |

| SMILES | cytotoxicity at 10 µM [%] |
| --- | --- |
| Cc1cccc(C(C)(C)CNC(=O)CN(C)c2cnccn2)c1 | 1.79 |
| CN1CC(C(=O)NCCc2ccc3c(c2)OCO3)CC1=O (centres undefined) | 2.55 |
| CS(=O)(=O)CCCNC1(c2cccc(F)c2)CC1 | -3.39 |
| O=C(NCCc1ccccc1)N1CCC(C2OCCO2)CC1 | -46.5 |
| Cc1cccc(Sc2nccn(C)c2=O)c1 | 3.52 |
| CNS(=O)(=O)c1cccc(C(C)NCc2cccc(OC)c2)c1 (centres undefined) | -12.3 |
| Cc1nc(C)n(CC2CCCCN2CCCS(=O)(=O)N(C)C)n1 (centres undefined) | -18.5 |
| COC(=O)C(C)(C)NC(=O)C1CC(=O)N(C2CCCC2)C1 (centres undefined) | -10.3 |
| O=c1[nH][nH]cc1-c1ccnc(NCCc2ccc(F)cc2)n1 | 3.44 |
| CC(C)NC(=O)NCc1cc(-c2ccco2)n(CC(F)(F)F)n1 | -12.8 |
| CC(C)[C@H](NS(C)(=O)=O)C(=O)NCc1cc(-c2ccccc2)nn1C | -7.88 |
| CCn1c(CC2CCN(C(=O)C3CC(C(C)C)=NO3)CC2)nn(C)c1=O (centres undefined) | 3.72 |
| OCC1(O)CCN(Cc2noc(-c3ccccc3)n2)CC1 | -0.0739 |
| CCN1CCCCC1C(=O)N1CCc2onc(-c3ccc(Cl)cc3)c2C1 (centres undefined) | -60.1 |
| CCSc1ccc(C(=O)N2CCC3(CCC(=O)N(C)C3)CC2)s1 | -11.2 |
| CC(=O)Nn1c(C)cc(CN2CCCN(Cc3ccncc3)CC2)c1C | 5.63 |
| CN(Cc1ccccc1)c1ncccc1CNC1CCCC1 | -8.8 |
| CCCc1cc(C(=O)N[C@@H](CO)[C@@H](O)c2ccccc2)n(C)n1 | 4.76 |
| CCC(C)N(Cc1sccc1C)C(=O)c1ccc(S(C)(=O)=O)cc1 (centres undefined) | 6.7 |
| CC(=O)NCC1CCCN(Cc2nc(Cc3ccccc3F)no2)C1 (centres undefined) | -11.1 |
| Cc1noc(CN(C)Cc2cnc(N3CCOCC3)nc2)n1 | -14 |
| NC(=O)CN1CC2(CCC1=O)CCN(Cc1cc(F)cc(F)c1)CC2 | 7.1 |
| C[C@@H]1CN(Cc2cccnc2)C[C@]1(C)O | -6.1 |

| SMILES | cytotoxicity at 10 µM [%] |
| --- | --- |
| CCCN1CCCn2nc(CNS(=O)(=O)c3ccc(F)cc3)cc2C1 | -8.57 |
| COCCCN(C)C(=O)Cn1cccc(OC)c1=O | 7.52 |
| CCn1nc(C)c(C(=O)N2C[C@@H](CN(C)CCOC)[C@@H](CO)C2)c1C | 1.35 |
| Cc1cc(OCC(O)c2nc3c([nH]2)CC(C)(C)CNC3=O)ccc1Cl (centres undefined) | -1.57 |
| NC(=O)c1cc2c(nc1CCOCc1ccccc1)CCC2 | 2.99 |
| CCN1CC2(CCN(Cc3nc(CSC)no3)CC2)CC1=O | -1.41 |
| CC(=O)NCc1nc(Cc2cccc(Cl)c2)nn1C1CCN(C)CC1 | -1.12 |
| CN(Cc1ccno1)c1nc(C2CCCC2)nc2c1cnn2C | 7.27 |
| NC1(C(=O)NCCC2CN(Cc3ccco3)CCO2)CCCC1 (centres undefined) | -1.03 |
| Cc1ccc(N2C[C@@H](CN3CCOCC3)[C@@H](CO)C2)nn1 | 7.13 |
| CC(C)[C@H]1CN(CCCO)C[C@@H]1NC(=O)CCC(F)(F)F | -0.6 |
| COCCS(=O)(=O)c1ncc(CN(C)CC(C)C)n1Cc1ccccc1 | -1.27 |
| CC(C)c1nc(CN(C)Cc2ccc(F)cc2)cs1 | -8.81 |
| CC(=O)c1cc(C(=O)N2CCC3(CC2)Nc2ccccc2NC3=O)cs1 | 3.54 |
| Cc1ccc2nc(CN3CCCC3c3cccnc3)cc(O)c2c1 (centres undefined) | 3.16 |
| CCOc1ccc2[nH]c(=O)c(CN3CCC(O)CC3)cc2c1 | 1.25 |
| CS(=O)(=O)NCc1cc2n(n1)CCCN(Cc1nc3ccccc3[nH]1)C2 | -4.55 |
| CN(C)S(=O)(=O)N1CCN(C(=O)c2ccc3ccn(C)c3c2)CC1 | -7.56 |
| CC(C)C(=O)NCC(=O)N(C)C1CCCN(CCc2ccccc2)C1 (centres undefined) | -16.9 |
| CCn1nc2nc(SCC(=O)O)cc(C(F)F)c2c1C | -3.78 |
| CCn1ncc(-c2cc(C(F)F)n3nc(CCC(=O)O)nc3n2)c1C | -9.44 |
| Cc1cc(C2CCCN2Cc2ccn(C)c(=O)c2)on1 (centres undefined) | -6.04 |
| Cc1nc(CN2CCCC(NCc3ccsc3)C2)no1 (centres undefined) | 0.504 |

| SMILES | cytotoxicity at 10 µM [%] |
| --- | --- |
| c1ccc(CCN2CCN(c3ccc4nncn4n3)CC2)nc1 | -7.93 |
| CC(Cn1cccn1)NC(=O)Nc1nccs1 (centres undefined) | -9.55 |
| Cc1ncc2c(n1)CCN(C(=O)Cc1c(C)noc1C)C2 | -8.55 |
| O=C(CN1CCCC1Cn1cncn1)NCCOc1cccc(F)c1 (centres undefined) | -3.24 |
| COc1c(CNCCNC(=O)c2ccco2)c(C)nn1C | -5.92 |
| O=C1NCCN1C1CCCN(Cc2nnc(-c3ccc(F)cc3)o2)C1 (centres undefined) | -7.69 |
| CN1CCCC1CNC(=O)CCCOc1ccc(F)cc1 (centres undefined) | -7.67 |
| COC(=O)CN(C)C1CCc2ccccc21 (centres undefined) | -7.59 |
| CC(=O)N1CCN(C(=O)CCOc2ccc(C(C)C)cc2)CC1 | -6.51 |
| CCc1nc(C2CCCN(C(=O)CCn3ccccc3=O)C2)no1 (centres undefined) | -12.3 |
| CCc1nccn1C1CCCN(C(=O)c2csc(NC(C)=O)n2)C1 (centres undefined) | -13 |
| Fc1ccc([C@@H]2COC[C@H]2NCc2cccc(F)c2)cc1 | -2.92 |
| COc1ccc(C(=O)CN(C2=NCCCCC2)c2ccccc2)cc1 | 9.62 |
| CCS(=O)(=O)N1CCc2c(CN(C)Cc3ccco3)cncc2C1 | -4.85 |
| Cn1cc(CN2CCC3(CCC(C(=O)NCC4CC4)C3)CC2)cn1 (centres undefined) | 3.47 |
| CC(=O)NC1CCN(c2cc(C3CCNCC3)ccn2)CC1 | 2.93 |
| Cn1nc(Cn2cccn2)c2c1CN(Cc1ccoc1)C2 | -3.77 |
| Cc1ccc(N2C[C@@H]3CCCO[C@@H]3[C@H](N3CCCC3)C2)nn1 | 2.96 |
| CCn1ccnc1CN1CCNCC1C (centres undefined) | -3.03 |
| CCN(CC)[C@@H]1CN(Cc2nccn2C)[C@@H]2CCCO[C@H]12 | 4.92 |
| Cn1cnc2c1C(COCc1cccnc1)N(Cc1nccs1)CC2 (centres undefined) | 10.5 |
| CC(C)N(C)Cc1cncc2c1CCN(Cc1ccoc1)C2 | -109 |
